Like-named read-outs stand apart in the source and are kept apart here.
Experiments:
[1] = Potentiometric determination of complex formation constants; type: physicochemical; conditions: I = 0.15 mol dm^−3 NaCl
Method in brief: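 Test ligand in 3 × 10−3 mol dm−3 HCl with 0.15 mol dm−3 NaCl, in fresh DI water, titrated with carbonate-free 0.1 mol dm−3 NaOH. Runs: acid alone, ligand alone, and ligand plus Fe(III) at 3 × 10−3, 1.5 × 10−3 or 1 × 10−3 mol dm−3 (metal:ligand 1:1, 1:2, 1:3). Water bath ±0.1 °C, pH glass electrode, pH 2–11, triplicate. Log β refined jointly from the three ratios.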

[2] = Thermodynamic properties of iron; type: physicochemical; conditions: I = 0.15 mol dm^−3 NaCl
Method in brief: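 Log β came from potentiometric titrations at 25, 37 and 40 °C in 0.15 mol dm−3 NaCl. ΔG was computed as −2.303RT log10 β. ΔH and ΔS per species were taken as the slope and intercept, respectively, of a Van't Hoff plot across the three temperatures. Units: ΔG and ΔH in kJ mol−1, ΔS in kJ mol−1 K−1.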

[3] = cited from earlier work
[4] = Potentiometric titration, protonation constants; type: physicochemical; conditions: I = 0.15 mol dm^−3 NaCl
[5] = 298.15 K and 0.05 M, ref Gergely et al. 21
[6] = 298.15 K and 0.15 mol dm^−3 NaNO3, ref Angkawijaya et al. 22

NCC(=O)O [Gly, glycine]
log β ([1]; complex [MA2H−2], 25 °C): 6.54(5)
log β ([1]; complex [MA2H−2], 37 °C): 7.55(4)
log β ([1]; complex [MA2H−2], 40 °C): 8.17(8)
log β ([1]; complex [MA2H−3], 25 °C): −4.65(11)
log β ([1]; complex [MA2H−3], 37 °C): −2.95(5)
log β ([1]; complex [MA2H−3], 40 °C): −1.57(9)
log β ([1]; complex [MA2H−4], 40 °C): −11.78(10)
log β ([1]; complex [MA2], 25 °C): 19.10(11)
log β ([1]; complex [MA2], 37 °C): 19.54(10)
log β ([1]; complex [MA2], 40 °C): 19.72(13)
log β ([1]; complex [MA3], 25 °C): 27.59(9)
log β ([1]; complex [MA3], 37 °C): 28.35(3)
log β ([1]; complex [MA3], 40 °C): 28.49(14)
log β ([1]; complex [MAH−1], 25 °C): 6.21(2)
log β ([1]; complex [MAH−1], 37 °C): 6.63(2)
log β ([1]; complex [MAH−1], 40 °C): 6.75(5)
log β ([1]; complex [MAH−2], 25 °C): 2.32(2)
log β ([1]; complex [MAH−2], 37 °C): 3.34(3)
log β ([1]; complex [MAH−2], 40 °C): 3.78(8)
log β ([1]; complex [MA], 25 °C): 9.17(6)
log β ([1]; complex [MA], 37 °C): 9.59(3)
log β ([1]; complex [MA], 40 °C): 9.89(11)
−ΔG ([2]; complex [MA2H−2], 25 °C): 37.35 kJ/mol
−ΔG ([2]; complex [MA2H−2], 37 °C): 44.82 kJ/mol
−ΔG ([2]; complex [MA2H−2], 40 °C): 48.99 kJ/mol
ΔH ([2]; complex [MA2H−2]): 181.30 kJ/mol
ΔS ([2]; complex [MA2H−2]): −0.73 kJ mol^−1 K^−1
−ΔG ([2]; complex [MA2H−3], 25 °C): -26.53 kJ/mol
−ΔG ([2]; complex [MA2H−3], 37 °C): -17.51 kJ/mol
−ΔG ([2]; complex [MA2H−3], 40 °C): -9.43 kJ/mol
ΔH ([2]; complex [MA2H−3]): 333.89 kJ/mol
ΔS ([2]; complex [MA2H−3]): −1.20 kJ mol^−1 K^−1
−ΔG ([2]; complex [MA2], 25 °C): 109.22 kJ/mol
−ΔG ([2]; complex [MA2], 37 °C): 116.01 kJ/mol
−ΔG ([2]; complex [MA2], 40 °C): 118.26 kJ/mol
ΔH ([2]; complex [MA2]): 67.46 kJ/mol
ΔS ([2]; complex [MA2]): −0.59 kJ mol^−1 K^−1
−ΔG ([2]; complex [MA3], 25 °C): 157.48 kJ/mol
−ΔG ([2]; complex [MA3], 37 °C): 168.38 kJ/mol
−ΔG ([2]; complex [MA3], 40 °C): 170.82 kJ/mol
ΔH ([2]; complex [MA3]): 109.24 kJ/mol
ΔS ([2]; complex [MA3]): −0.89 kJ mol^−1 K^−1
−ΔG ([2]; complex [MAH−1], 25 °C): 35.46 kJ/mol
−ΔG ([2]; complex [MAH−1], 37 °C): 39.35 kJ/mol
−ΔG ([2]; complex [MAH−1], 40 °C): 40.50 kJ/mol
ΔH ([2]; complex [MAH−1]): 63.72 kJ/mol
ΔS ([2]; complex [MAH−1]): −0.33 kJ mol^−1 K^−1
−ΔG ([2]; complex [MAH−2], 25 °C): 13.27 kJ/mol
−ΔG ([2]; complex [MAH−2], 37 °C): 19.83 kJ/mol
−ΔG ([2]; complex [MAH−2], 40 °C): 22.66 kJ/mol
ΔH ([2]; complex [MAH−2]): 166.89 kJ/mol
ΔS ([2]; complex [MAH−2]): −0.60 kJ mol^−1 K^−1
−ΔG ([2]; complex [MA], 25 °C): 52.34 kJ/mol
−ΔG ([2]; complex [MA], 37 °C): 56.96 kJ/mol
−ΔG ([2]; complex [MA], 40 °C): 59.31 kJ/mol
ΔH ([2]; complex [MA]): 79.55 kJ/mol
ΔS ([2]; complex [MA]): −0.44 kJ mol^−1 K^−1
pKa1 [3, 5]: 2.33
pKa2 [3, 5]: 9.61
pKa1 [3, 6]: 2.32
pKa2 [3, 6]: 9.62
pKa1 ([4]; 25 °C): 2.51(7)
pKa2 ([4]; 25 °C): 9.68(3)
pKa1 ([4]; 37 °C): <2
pKa2 ([4]; 37 °C): 9.37(1)
pKa1 ([4]; 40 °C): <2
pKa2 ([4]; 40 °C): 9.27(2)

O=C(O)[C@@H]1CCCN1 [Pro, reference compound]
pKa1 ([3]; ref Zhu et al. 23): 1.99

From article PMC9083272 (RSC Advances, 2018)
